Test results published in ChEMBL document CHEMBL4138126, “Synthesis, antiproliferative, anti-tubulin activity, and docking study of new 1,2,4-triazoles as potential combretastatin analogues” (Eur J Med Chem, 2017).

What was measured:
HepG2 = assay: Cytotoxicity in human HepG2 cells assessed as reduction in cell viability incubated for 48 hrs by MTT assay; format: functional, cell-based; settings: HepG2, 48 h
In short: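 HepG2 and HL60 (ATCC) grown in DMEM with 10% FBS, 2 mM L-glutamine, penicillin/streptomycin, amphotericin B at 37 °C, 5% CO2. Samples dissolved in DMSO, diluted thousandfold in assay. Cells seeded in serum-free medium, treated with serial concentrations 48 h; MTT 4 h, formazan dissolved in acidified isopropanol, A570. Triplicates averaged; viability relative to untreated/vehicle control.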

CCRF-CEM = assay: Growth inhibition of human CCRF-CEM cells assessed as cell growth at 10 uM after 48 hrs by sulforhodamine B assay; format: functional; settings: read-out: Activity
In short: (§1)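 NCI 60-cell-line panel screen (nine cancer types). Compounds added at single concentration 10^-5 M, cultures incubated 48 h; growth inhibition percentages reported.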

RPMI-8226 = assay: Growth inhibition of human RPMI8226 cells assessed as cell growth at 10 uM after 48 hrs by sulforhodamine B assay; format: functional; settings: RPMI-8226, 48 h, read-out: Activity; in short: as §1
HOP-92 = assay: Growth inhibition of human HOP92 cells assessed as cell growth at 10 uM after 48 hrs by sulforhodamine B assay; format: functional; settings: HOP-92, 48 h, read-out: Activity; in short: as §1
NCI-H226 = assay: Growth inhibition of human NCI-H226 cells assessed as cell growth at 10 uM after 48 hrs by sulforhodamine B assay; format: functional; settings: NCI-H226, 48 h, read-out: Activity; in short: as §1
NCI-H23 = assay: Growth inhibition of human NCI-H23 cells assessed as cell growth at 10 uM after 48 hrs by sulforhodamine B assay; format: functional; settings: NCI-H23, 48 h, read-out: Activity; in short: as §1
NCI-H522 = assay: Growth inhibition of human NCI-H522 cells assessed as cell growth at 10 uM after 48 hrs by sulforhodamine B assay; format: functional; settings: NCI-H522, 48 h, read-out: Activity; in short: as §1
HCT-15 = assay: Growth inhibition of human HCT15 cells assessed as cell growth at 10 uM after 48 hrs by sulforhodamine B assay; format: functional; settings: HCT-15, 48 h, read-out: Activity; in short: as §1
HT-29 = assay: Growth inhibition of human HT-29 cells assessed as cell growth at 10 uM after 48 hrs by sulforhodamine B assay; format: functional; settings: HT-29, 48 h, read-out: Activity; in short: as §1
KM12 = assay: Growth inhibition of human KM12 cells assessed as cell growth at 10 uM after 48 hrs by sulforhodamine B assay; format: functional; settings: KM12, 48 h, read-out: Activity; in short: as §1
SW-620 = assay: Growth inhibition of human SW620 cells assessed as cell growth at 10 uM after 48 hrs by sulforhodamine B assay; format: functional; settings: SW-620, 48 h, read-out: Activity
In short: (§2)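 NCI 60-cell-line panel from nine tumour types (leukaemia, lung, colon, CNS, melanoma, ovarian, renal, prostate, breast). Each compound was added at one single concentration, and cultures were incubated for 48 h. Results are reported as percent growth inhibition.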

SF-295 = assay: Growth inhibition of human SF295 cells assessed as cell growth at 10 uM after 48 hrs by sulforhodamine B assay; format: functional; settings: SF-295, 48 h, read-out: Activity; in short: as §1
SF-539 = assay: Growth inhibition of human SF539 cells assessed as cell growth at 10 uM after 48 hrs by sulforhodamine B assay; format: functional; settings: SF-539, 48 h, read-out: Activity; in short: as §1
SNB-19 = assay: Growth inhibition of human SNB19 cells assessed as cell growth at 10 uM after 48 hrs by sulforhodamine B assay; format: functional; settings: SNB-19, 48 h, read-out: Activity; in short: as §2
SNB-75 = assay: Growth inhibition of human SNB75 cells assessed as cell growth at 10 uM after 48 hrs by sulforhodamine B assay; format: functional; settings: SNB-75, 48 h, read-out: Activity; in short: as §2
LOX IMVI = assay: Growth inhibition of human LOXIMVI cells assessed as cell growth at 10 uM after 48 hrs by sulforhodamine B assay; format: functional; settings: read-out: Activity; in short: as §1
Malme-3M = assay: Growth inhibition of human MALME-3M cells assessed as cell growth at 10 uM after 48 hrs by sulforhodamine B assay; format: functional; settings: read-out: Activity; in short: as §1
M14 = assay: Growth inhibition of human M14 cells assessed as cell growth at 10 uM after 48 hrs by sulforhodamine B assay; format: functional; settings: M14, 48 h, read-out: Activity; in short: as §1
MDA-MB-435 = assay: Growth inhibition of human MDA-MB-435 cells assessed as cell growth at 10 uM after 48 hrs by sulforhodamine B assay; format: functional; settings: MDA-MB-435, 48 h, read-out: Activity; in short: as §1
SK-MEL-2 = assay: Growth inhibition of human SK-MEL-2 cells assessed as cell growth at 10 uM after 48 hrs by sulforhodamine B assay; format: functional; settings: SK-MEL-2, 48 h, read-out: Activity; in short: as §1
OVCAR-3 = assay: Growth inhibition of human OVCAR3 cells assessed as cell growth at 10 uM after 48 hrs by sulforhodamine B assay; format: functional; settings: OVCAR-3, 48 h, read-out: Activity; in short: as §1
OVCAR-4 = assay: Growth inhibition of human OVCAR4 cells assessed as cell growth at 10 uM after 48 hrs by sulforhodamine B assay; format: functional; settings: OVCAR-4, 48 h, read-out: Activity; in short: as §1
OVCAR-5 = assay: Growth inhibition of human OVCAR5 cells assessed as cell growth at 10 uM after 48 hrs by sulforhodamine B assay; format: functional; settings: OVCAR-5, 48 h, read-out: Activity; in short: as §1
NCI/ADR-RES = assay: Growth inhibition of human NCI-ADR-RES cells assessed as cell growth at 10 uM after 48 hrs by sulforhodamine B assay; format: functional; settings: read-out: Activity; in short: as §1
SK-OV-3 = assay: Growth inhibition of human SKOV3 cells assessed as cell growth at 10 uM after 48 hrs by sulforhodamine B assay; format: functional; settings: SK-OV-3, 48 h, read-out: Activity; in short: as §1
786-0 = assay: Growth inhibition of human 786-0 cells assessed as cell growth at 10 uM after 48 hrs by sulforhodamine B assay; format: functional; settings: 786-0, 48 h, read-out: Activity; in short: as §1
A498 = assay: Growth inhibition of human A498 cells assessed as cell growth at 10 uM after 48 hrs by sulforhodamine B assay; format: functional; settings: A498, 48 h, read-out: Activity; in short: as §1
RXF 393 = assay: Growth inhibition of human RXF393 cells assessed as cell growth at 10 uM after 48 hrs by sulforhodamine B assay; format: functional; settings: RXF 393, 48 h, read-out: Activity; in short: as §1
PC-3 = assay: Growth inhibition of human PC3 cells assessed as cell growth at 10 uM after 48 hrs by sulforhodamine B assay; format: functional; settings: PC-3, 48 h, read-out: Activity; in short: as §1
DU-145 = assay: Growth inhibition of human DU145 cells assessed as cell growth at 10 uM after 48 hrs by sulforhodamine B assay; format: functional; settings: DU-145, 48 h, read-out: Activity; in short: as §1
MCF7 = assay: Growth inhibition of human MCF7 cells assessed as cell growth at 10 uM after 48 hrs by sulforhodamine B assay; format: functional; settings: MCF7, 48 h, read-out: Activity; in short: as §1
T47D = assay: Growth inhibition of human T47D cells assessed as cell growth at 10 uM after 48 hrs by sulforhodamine B assay; format: functional; settings: read-out: Activity; in short: as §2

SMILES | IC50 (HepG2) [µM] | growth at 10 µM (CCRF-CEM) [%] | growth at 10 µM (RPMI-8226) [%] | growth at 10 µM (HOP-92) [%] | growth at 10 µM (NCI-H226) [%] | growth at 10 µM (NCI-H23) [%] | growth at 10 µM (NCI-H522) [%] | growth at 10 µM (HCT-15) [%] | growth at 10 µM (HT-29) [%] | growth at 10 µM (KM12) [%] | growth at 10 µM (SW-620) [%] | growth at 10 µM (SF-295) [%] | growth at 10 µM (SF-539) [%] | growth at 10 µM (SNB-19) [%] | growth at 10 µM (SNB-75) [%] | growth at 10 µM (LOX IMVI) [%] | growth at 10 µM (Malme-3M) [%] | growth at 10 µM (M14) [%] | growth at 10 µM (MDA-MB-435) [%] | growth at 10 µM (SK-MEL-2) [%] | also measured
CCOc1ccc(-n2nc(C(=O)Nc3ccccc3)nc2-c2cc(OC)c(OC)c(OC)c2)cc1 | 41.8 | 50.8 | 47.4 | 46 | 80 | 66.6 | 22.8 | 35.4 | 13 | 27.5 | 36.1 | 34 | 62 | 55.8 | 35.1 | 55.8 | 54.5 | 38 | 0.19 | 37.7 | growth at 10 µM (OVCAR-3): 43.2%; growth at 10 µM (OVCAR-4): 59.5%; growth at 10 µM (OVCAR-5): 84.1%; growth at 10 µM (NCI/ADR-RES): 45.7%; growth at 10 µM (SK-OV-3): 51%; growth at 10 µM (786-0): 69.4%; growth at 10 µM (A498): 10.3%; growth at 10 µM (RXF 393): 69.2%; growth at 10 µM (PC-3): 44.9%; growth at 10 µM (DU-145): 89.6%; growth at 10 µM (MCF7): 37%; growth at 10 µM (T47D): 39.4%
CCOc1ccc(-n2nc(C(=O)Nc3ccc(OC)c(O)c3)nc2-c2cc(OC)c(OC)c(OC)c2)cc1 | 13.7 | 89.5 | 67.7 | 68.1 | 96.5 | 86.1 | 70.3 | 97.2 | 99.2 | 92.8 | 104 | 108 | 96.2 | 91.8 | 71.2 | 90.6 | 114 | 103 | 95 | 96 | growth at 10 µM (OVCAR-3): 97.8%; growth at 10 µM (OVCAR-4): 99.8%; growth at 10 µM (OVCAR-5): 102%; growth at 10 µM (NCI/ADR-RES): 86.4%; growth at 10 µM (SK-OV-3): 112%; growth at 10 µM (786-0): 94.5%; growth at 10 µM (A498): 111%; growth at 10 µM (RXF 393): 112%; growth at 10 µM (PC-3): 72%; growth at 10 µM (DU-145): 98.5%; growth at 10 µM (MCF7): 90.9%; growth at 10 µM (T47D): 88.8%
CCOc1ccc(-n2nc(C(=O)NCc3cc(F)cc(F)c3)nc2-c2cc(OC)c(OC)c(OC)c2)cc1 | 1.41 | 85.6 | 47 | 61.1 | 65.2 | 81.8 | 50.9 | 61 | 61.7 | 65.8 | 91.4 | 65.2 | 70.7 | 62.3 | 43.4 | 66.6 | 90.1 | 65.2 | 67 | 65.5 | growth at 10 µM (OVCAR-3): 71.2%; growth at 10 µM (OVCAR-4): 65.8%; growth at 10 µM (OVCAR-5): 85%; growth at 10 µM (NCI/ADR-RES): 61.7%; growth at 10 µM (SK-OV-3): 76%; growth at 10 µM (786-0): 65.9%; growth at 10 µM (A498): 64.4%; growth at 10 µM (RXF 393): 68.6%; growth at 10 µM (PC-3): 40.2%; growth at 10 µM (DU-145): 86.9%; growth at 10 µM (MCF7): 44.3%; growth at 10 µM (T47D): 44.1%
COc1cccc(-n2nc(C(=O)NCc3ccccc3C)nc2-c2cc(OC)c(OC)c(OC)c2)c1 | 3.85 | 104 | 95.7 | 81.8 | 87.9 | 84 | 60.8 | 74.3 | 80.2 | 82 | 102 | 76.1 | 87.7 | 83.2 | 31.7 | 78.7 | 94.7 | 86.7 | 85.8 | 78.1 | growth at 10 µM (OVCAR-3): 81%; growth at 10 µM (OVCAR-4): 81.6%; growth at 10 µM (OVCAR-5): 111%; growth at 10 µM (NCI/ADR-RES): 63.1%; growth at 10 µM (SK-OV-3): 87.7%; growth at 10 µM (786-0): 76%; growth at 10 µM (A498): 95.9%; growth at 10 µM (RXF 393): 109%; growth at 10 µM (PC-3): 83.2%; growth at 10 µM (DU-145): 94.2%; growth at 10 µM (MCF7): 82.1%; growth at 10 µM (T47D): 56.4%
